Results: article PMC4002122 (Chemical Research in Toxicology, 2014)

Tests used:
Assay type in all cases: in vitro ADME
Conditions in all cases: 250 μM substrate, 5 μg protein, 60 min, 37 °C
UGT1A4 = target: T1, UGT1A4 (Homo sapiens, UniProt P22310); test: Screening of recombinant UGT1A4 for glucuronidation activity
T1 sequence (P22310 29-534): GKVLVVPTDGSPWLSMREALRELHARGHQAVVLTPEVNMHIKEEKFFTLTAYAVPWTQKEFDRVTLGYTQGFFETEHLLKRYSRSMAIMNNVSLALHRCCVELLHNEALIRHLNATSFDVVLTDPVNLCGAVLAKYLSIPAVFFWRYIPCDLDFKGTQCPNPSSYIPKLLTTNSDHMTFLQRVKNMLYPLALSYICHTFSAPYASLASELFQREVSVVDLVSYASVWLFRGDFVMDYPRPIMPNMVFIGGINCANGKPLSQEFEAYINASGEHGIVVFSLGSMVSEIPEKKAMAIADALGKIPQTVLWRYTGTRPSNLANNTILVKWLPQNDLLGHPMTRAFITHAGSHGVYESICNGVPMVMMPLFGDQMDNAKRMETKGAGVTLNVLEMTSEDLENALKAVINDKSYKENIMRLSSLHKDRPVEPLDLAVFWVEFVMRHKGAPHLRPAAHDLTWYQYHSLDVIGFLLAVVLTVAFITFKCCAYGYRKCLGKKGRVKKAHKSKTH
How it was run: (§1)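 UGT1A1, 1A3, 1A4 and 1A6–1A10 were His-tagged and expressed in baculovirus-infected Sf9 cells; UGT2B4, 2B7, 2B15 and 2B17 were commercial membranes run per supplier protocol. 5 μg membrane protein with 250 μM substrate, 2 mM UDP-GlcUA, Tris–HCl pH 7.4, MgCl2, saccharolactone, 2% DMSO; 37 °C, 60 min; no-substrate controls. Products measured by HPLC-UV/vis; β-glucuronidase hydrolysis separated O- from carboxyl glucuronides.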

UGT1A3 = target: T2, UGT1A3 (Homo sapiens, UniProt P35503); test: Screening of recombinant UGT1A3 for glucuronidation activity
T2 sequence (P35503 29-534): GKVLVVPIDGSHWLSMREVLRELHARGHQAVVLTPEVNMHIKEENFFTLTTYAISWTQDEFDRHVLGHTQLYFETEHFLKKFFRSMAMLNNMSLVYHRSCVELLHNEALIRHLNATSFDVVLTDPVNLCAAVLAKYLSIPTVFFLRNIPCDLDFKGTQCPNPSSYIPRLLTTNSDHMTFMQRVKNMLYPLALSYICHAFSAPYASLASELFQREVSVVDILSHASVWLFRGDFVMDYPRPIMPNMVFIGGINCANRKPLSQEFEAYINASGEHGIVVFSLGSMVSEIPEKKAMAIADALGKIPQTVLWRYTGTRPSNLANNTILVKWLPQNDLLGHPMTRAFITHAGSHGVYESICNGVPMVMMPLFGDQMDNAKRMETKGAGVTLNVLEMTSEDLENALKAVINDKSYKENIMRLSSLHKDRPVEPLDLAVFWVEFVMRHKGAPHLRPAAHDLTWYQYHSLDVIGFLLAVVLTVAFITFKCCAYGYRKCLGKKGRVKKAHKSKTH
How it was run: as §1

UGT1A8 = target: T3, UGT1A8 (Homo sapiens, UniProt Q9HAW9); test: Screening of recombinant UGT1A8 for glucuronidation activity
T3 sequence (Q9HAW9 26-530): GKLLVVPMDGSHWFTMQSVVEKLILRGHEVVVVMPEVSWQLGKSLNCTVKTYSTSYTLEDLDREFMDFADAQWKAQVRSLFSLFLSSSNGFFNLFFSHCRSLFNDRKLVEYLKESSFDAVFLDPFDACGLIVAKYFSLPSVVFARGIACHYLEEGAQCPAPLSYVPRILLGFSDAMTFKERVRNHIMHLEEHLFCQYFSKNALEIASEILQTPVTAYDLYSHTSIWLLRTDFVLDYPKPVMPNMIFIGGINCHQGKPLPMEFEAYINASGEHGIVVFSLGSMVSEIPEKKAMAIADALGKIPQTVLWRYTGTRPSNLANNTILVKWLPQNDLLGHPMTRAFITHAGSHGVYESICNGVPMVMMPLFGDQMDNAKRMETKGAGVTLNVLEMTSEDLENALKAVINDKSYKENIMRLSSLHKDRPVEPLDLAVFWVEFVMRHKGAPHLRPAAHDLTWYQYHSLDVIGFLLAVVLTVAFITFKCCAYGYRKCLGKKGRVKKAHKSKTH
How it was run: as §1

UGT1A9 = target: T4, UGT1A9 (Homo sapiens, UniProt O60656); test: Screening of recombinant UGT1A9 for glucuronidation activity
T4 sequence (O60656 26-530): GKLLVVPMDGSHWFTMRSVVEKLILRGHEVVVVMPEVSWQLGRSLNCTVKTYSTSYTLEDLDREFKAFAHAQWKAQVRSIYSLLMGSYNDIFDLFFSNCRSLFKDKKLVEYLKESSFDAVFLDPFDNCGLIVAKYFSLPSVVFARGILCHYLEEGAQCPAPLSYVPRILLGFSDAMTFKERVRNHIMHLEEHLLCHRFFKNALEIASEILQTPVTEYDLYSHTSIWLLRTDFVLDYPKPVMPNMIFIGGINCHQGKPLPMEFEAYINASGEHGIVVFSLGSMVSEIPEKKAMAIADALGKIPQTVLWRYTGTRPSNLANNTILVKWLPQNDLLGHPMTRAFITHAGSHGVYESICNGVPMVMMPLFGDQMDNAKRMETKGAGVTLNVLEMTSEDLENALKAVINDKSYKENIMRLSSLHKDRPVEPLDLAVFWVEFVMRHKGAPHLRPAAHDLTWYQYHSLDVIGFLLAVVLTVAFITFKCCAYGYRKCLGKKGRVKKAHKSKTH
How it was run: as §1

UGT1A6 = target: T5, UGT1A6 (Homo sapiens, UniProt P19224); test: Screening of recombinant UGT1A6 for glucuronidation activity
T5 sequence (P19224 27-532): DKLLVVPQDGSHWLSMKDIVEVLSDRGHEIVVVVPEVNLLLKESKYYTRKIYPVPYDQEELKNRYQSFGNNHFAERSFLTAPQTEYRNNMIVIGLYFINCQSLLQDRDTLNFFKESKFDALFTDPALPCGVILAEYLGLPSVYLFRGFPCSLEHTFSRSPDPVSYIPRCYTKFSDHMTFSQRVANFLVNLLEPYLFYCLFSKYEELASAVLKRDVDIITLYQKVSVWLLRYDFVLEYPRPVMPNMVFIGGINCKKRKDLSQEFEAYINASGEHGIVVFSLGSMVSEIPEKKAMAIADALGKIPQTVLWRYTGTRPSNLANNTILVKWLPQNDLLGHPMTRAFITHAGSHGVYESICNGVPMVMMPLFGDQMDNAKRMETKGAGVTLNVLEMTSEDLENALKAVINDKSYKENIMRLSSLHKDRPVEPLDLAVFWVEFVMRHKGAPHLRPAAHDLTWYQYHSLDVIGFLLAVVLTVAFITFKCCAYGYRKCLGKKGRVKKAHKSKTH
How it was run: as §1

| Structure (SMILES) | glucuronidation activity (glucuronide formed) (UGT1A4) | glucuronidation activity (glucuronide formed) (UGT1A3) | glucuronidation activity (glucuronide formed) (UGT1A8) | glucuronidation activity (glucuronide formed) (UGT1A9) | glucuronidation activity (glucuronide formed) (UGT1A6) |
| --- | --- | --- | --- | --- | --- |
| COc1cc(/C=C/c2cc([N+](=O)[O-])c(O)c([N+](=O)[O-])c2)cc(OC)c1 [DNR-1, (E)-4-(3,5-dimethoxystyryl)-2,6-dinitrophenol] | No activity | No activity | No activity | No activity | No activity |
| COc1ccc(/C=C(/C(=O)O)c2cc(OC)c(OC)c(OC)c2)cc1O [NI-12a, (E)-3-(3-hydroxy-4-methoxyphenyl)-2-(3,4,5-trimethoxyphenyl)acrylic acid] | not active | both COO- and O-glucuronides | only the hydroxyl metabolite | only the hydroxyl metabolite | not active |
| COc1ccc(C=Cc2cc(OC)cc(OC)c2/C=N/O)cc1 [NI-ST-05, (E)-2,4-dimethoxy-6-(4-methoxystyryl)benzaldehyde oxime] | inactive | inactive | inactive | catalyzed the formation of the C=N–O-glucuronide | inactive |
